Common to all, as to assay type: cell-based
Assay [1] deals with Adenosine receptor A2a (Homo sapiens) (UniProt P29274). In words: Displacement of [3H]CGS 21680 from human adenosine A2A receptor expressed HEK293 cells at 10 uM after 60 mins by gamma counting relative to NECA. The method, boiled down:
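Membranes from HEK-293 cells stably expressing human A2AAR were incubated with 15 nM [3H]CGS21680 at 25 °C for 60 min in 50 mM Tris–HCl (pH 7.4) with 10 mM MgCl2. Incubation was stopped by GF/B filtration. Results are mean ± sem, n = 3–5.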
On the technique in general: Loss of bound radioactivity is the signal in a displacement assay; it reports binding, not function.

Assay [2] concerns the target T1, Adenosine receptor A3 (Homo sapiens) (UniProt P0DMS8).
T1 sequence (whole entry): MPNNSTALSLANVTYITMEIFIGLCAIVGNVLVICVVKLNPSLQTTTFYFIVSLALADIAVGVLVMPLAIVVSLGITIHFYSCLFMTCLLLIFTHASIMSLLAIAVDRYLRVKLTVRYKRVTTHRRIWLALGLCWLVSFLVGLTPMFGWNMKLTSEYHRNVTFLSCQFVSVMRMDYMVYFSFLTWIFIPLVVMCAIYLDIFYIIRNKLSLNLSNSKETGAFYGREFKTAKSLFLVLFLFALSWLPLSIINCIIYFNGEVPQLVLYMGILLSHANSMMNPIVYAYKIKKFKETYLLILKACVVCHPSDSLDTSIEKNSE
In words: Displacement of [125I]I-AB-MECA from human adenosine A3 receptor expressed CHO cells at 10 uM after 60 mins by gamma counting relative to NECA. The method, boiled down:
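Competition binding used membranes from CHO cells stably expressing human A3AR with 0.5 nM [125I]I-AB-MECA and test nucleoside in 50 mM Tris–HCl (pH 7.4) with 10 mM MgCl2 and 1 mM EDTA, at 25 °C for 60 min. Nonspecific binding was defined with Cl-IB-MECA. Percent inhibition was taken at a single concentration. Results are mean ± sem, n = 3–5.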

Assay [3] has as its target T2, Adenosine receptor A1 (Homo sapiens) (UniProt P30542).
T2 sequence (whole entry): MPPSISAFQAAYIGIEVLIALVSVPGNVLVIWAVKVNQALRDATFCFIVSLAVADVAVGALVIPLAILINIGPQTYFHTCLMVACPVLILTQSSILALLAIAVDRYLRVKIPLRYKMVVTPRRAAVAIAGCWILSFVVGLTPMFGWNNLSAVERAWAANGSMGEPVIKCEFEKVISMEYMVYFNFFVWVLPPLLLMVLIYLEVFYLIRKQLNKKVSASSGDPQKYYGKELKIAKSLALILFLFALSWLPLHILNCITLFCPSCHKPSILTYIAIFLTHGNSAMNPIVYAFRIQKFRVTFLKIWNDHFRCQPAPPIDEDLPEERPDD
In words: Displacement of [3H]R-PIA from human adenosine A1 receptor expressed CHO cells at 10 uM after 60 mins by gamma counting relative to NECA. The method, boiled down: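 Membranes from CHO cells stably expressing human A1AR were incubated with 1 nM [3H]PIA at 25 °C for 60 min in 50 mM Tris–HCl (pH 7.4) with 10 mM MgCl2. Nonspecific binding was defined with CPA. Results are mean ± sem, n = 3–5.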

Sequence of Adenosine receptor A2a (Homo sapiens) (P29274 whole entry): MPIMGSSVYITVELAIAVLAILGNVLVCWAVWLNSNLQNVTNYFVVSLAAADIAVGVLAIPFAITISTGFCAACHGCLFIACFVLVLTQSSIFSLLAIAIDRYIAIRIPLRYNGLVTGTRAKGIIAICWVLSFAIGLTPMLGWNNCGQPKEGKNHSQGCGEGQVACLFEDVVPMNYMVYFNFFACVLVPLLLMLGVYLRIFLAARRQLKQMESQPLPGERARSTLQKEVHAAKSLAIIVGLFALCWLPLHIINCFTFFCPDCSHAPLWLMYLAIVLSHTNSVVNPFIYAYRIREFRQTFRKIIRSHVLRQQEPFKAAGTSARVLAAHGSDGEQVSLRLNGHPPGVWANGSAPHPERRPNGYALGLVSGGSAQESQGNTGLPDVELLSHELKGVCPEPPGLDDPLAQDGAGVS

Turning to `O[C@@H]1[C@H](O)CS[C@H]1Cn1cnc2c(NCc3cccc(F)c3)nc(Cl)nc21`, the inhibition in assay [1] was 12%; in assay [2], 17.6%; in assay [3], 7.9%.

With `O[C@@H]1[C@H](O)CS[C@H]1Cn1cnc2c(NCc3cccc(Cl)c3)nc(Cl)nc21`, the inhibition in assay [1] amounted to 11%; in assay [2] it was 13.6%; in assay [3], 3.2%.

Take `O[C@@H]1[C@H](O)CS[C@H]1Cn1cnc2c(NCc3cccc(Cl)c3)ncnc21`: the values for the inhibition in assay [1], in assay [2] and in assay [3] were 13%, 8.9% and 3.3%, respectively.

Take `O[C@@H]1[C@H](O)CS[C@H]1Cn1cnc2c(NCc3cccc(F)c3)ncnc21`: the results for the inhibition in assay [1], in assay [2] and in assay [3] were 14%, 8.7% and 0.3%, respectively.

On to `O[C@@H]1[C@H](O)CS[C@H]1Cn1cnc2c(NCc3cccc(I)c3)nc(Cl)nc21`, for which the inhibition in assay [1] was 18.4%; in assay [2], 10%; in assay [3], 16.4%.

Turning to `O[C@@H]1[C@H](O)CS[C@H]1Cn1cnc2c(NCc3cccc(I)c3)ncnc21`, the values for the inhibition in assay [1], in assay [2] and in assay [3] were 18.2%, 13.9% and 9.6%, respectively.

Regarding `O[C@@H]1[C@H](O)CS[C@H]1Cn1cnc2c(NCc3cccc(Br)c3)nc(Cl)nc21`, the inhibition came to 2% in assay [1], 21% in assay [2] and 23.6% in assay [3].

For the compound `O[C@@H]1[C@H](O)CS[C@H]1Cn1cnc2c(NCc3cccc(Br)c3)ncnc21`, the inhibition in assay [1] is 25.8%; in assay [2], 6.1%; in assay [3], 6.6%.

The inhibition is how much of the control response was suppressed. Read a low inhibition as a response near the control.
